Structures are written as SMILES. In brackets after ≈: the same amount, converted by molar mass. Several values for one entry are separate records, joined by “and”; a condition that tells them apart may be missing. Identical values can stand only once.

Assay type in all cases: functional
Experiment [1] relates to Escherichia coli. The experiment is described as follows: In vivo activity in murine against Escherichia coli 257 infection after sc administration. In a few lines:
(§1)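 Mouse protection test in CD1 Swiss albino mice (18–20 g). Mice were infected intraperitoneally with 0.5 mL of a diluted bacterial suspension, then treated within 5 min with one 1.0 mL subcutaneous dose at the dorsal base of the neck. Doses ranged from 0.05 to 250 mg/kg, with six mice per group. ED50 was calculated by the Reed–Muench method.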

Experiment [2] relates to Citrobacter freundii. The experiment is described as follows: In vivo activity in murine against Citrobacter freundii BS#16 infection after sc administration. In short, it runs like this:
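CD1 Swiss albino mice (18–20 g) infected intraperitoneally with 0.5 mL diluted bacterial culture suspension. Single subcutaneous treatment within 5 min, 1.0 mL at dorsal base of neck, serial dilutions spanning 0.05–250 mg/kg. Six mice per treatment and control group. ED50 (50% protective dose) derived by Reed and Muench method.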

Experiment [3] concerns Streptococcus pyogenes. Description: In vivo activity in murine against Streptococcus pyogenes 4 infection after sc administration. In a few lines:
as §1

The subject of experiment [4] is Enterobacter cloacae. The experiment is described as follows: In vitro antibacterial activity against Enterobacter cloacae P99. In a few lines:
(§2)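 Serial 2-fold dilutions in the NCCLS broth microdilution method for aerobic nonfastidious organisms, with an 18-h incubation. The value is reported as the minimum inhibitory concentration (MIC).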

The subject of experiment [5] is Streptococcus pyogenes. The experiment is described as follows: In vitro antibacterial activity against Streptococcus pyogenes 4. In short, it runs like this: (§3)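 Broth macrodilution with serial 2-fold dilutions in cation-supplemented Mueller-Hinton broth containing 10% goat serum. The value is reported as the MIC.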
For experiment [6], the system named is Pseudomonas aeruginosa. The experiment is described as follows: In vivo activity in murine against Pseudomonas aeruginosa 5712 infection after sc administration. In a few lines:
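Mouse protection test in CD1 Swiss albino mice (18–20 g) infected intraperitoneally with 0.5 mL of diluted P. aeruginosa suspension. Mice received 1.0 mL subcutaneously at the neck base within 5 min of infection and a second treatment 3 h after infection. Doses ranged from 0.05 to 250 mg/kg, with six mice per group. ED50 was calculated by the Reed–Muench method.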

Experiment [7] relates to Serratia marcescens. The experiment is described as follows: In vitro antibacterial activity against Serratia marcescens SM. In a few lines: as §2
For experiment [8], the system named is Escherichia coli. Description: In vitro antibacterial activity against Escherichia coli 257. In short, it runs like this:
as §2

The test system of experiment [9] is Staphylococcus aureus. The experiment is described as follows: In vivo activity in murine against Staphylococcus aureus 753(MR) infection after sc administration. In short, it runs like this:
as §1

For experiment [10], the system named is Serratia marcescens. The experiment is described as follows: In vivo activity in murine against Serratia marcescens SM infection after sc administration. In a few lines:
as §1

Experiment [11] relates to Pseudomonas aeruginosa. Description: In vitro antibacterial activity against Pseudomonas aeruginosa 5712. In a few lines: as §2
Experiment [12] relates to Staphylococcus aureus. The experiment is described as follows: In vivo activity in murine against Staphylococcus aureus Smith (MS) infection after sc administration. In a few lines:
as §1

Experiment [13] deals with Enterobacter cloacae. The experiment is described as follows: In vivo activity in murine against Enterobacter cloacae 5699 infection after sc administration. In a few lines:
as §1

In experiment [14] the test system is Enterobacter cloacae. The experiment is described as follows: In vitro antibacterial activity against Enterobacter cloacae 5699. In a few lines: as §2
Experiment [15] relates to Klebsiella pneumoniae. Description: In vitro antibacterial activity against Klebsiella pneumoniae A. In a few lines: as §2
Experiment [16] concerns Citrobacter freundii. Description: In vitro antibacterial activity against Citrobacter freundii BS 16. In short, it runs like this: as §2
Experiment [17] concerns Streptococcus pneumoniae. The experiment is described as follows: In vitro antibacterial activity against Streptococcus pneumoniae 6301. In short, it runs like this:
as §3

The subject of experiment [18] is Streptococcus pneumoniae. The experiment is described as follows: In vivo activity in murine against Streptococcus pneumoniae 6301 infection after sc administration. In short, it runs like this:
as §1

Experiment [19] deals with Staphylococcus aureus. The experiment is described as follows: In vitro antibacterial activity against Staphylococcus aureus Smith(MS). In short, it runs like this:
(§4)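 Staphylococci were tested by the standard agar dilution procedure using serial 2-fold dilutions of agent. The value is reported as the MIC.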

The test system of experiment [20] is Staphylococcus aureus. Description: In vitro antibacterial activity against Staphylococcus aureus 95(MR). In short, it runs like this:
as §4

In experiment [21] the test system is Klebsiella pneumoniae. Description: In vivo activity in murine against Klebsiella pneumoniae A infection after sc administration. In a few lines:
as §1

With `CN1CCN(c2c(F)cc3c(=O)c(C(=O)O)cn(CCF)c3c2F)CC1` [FLEROXACIN], the ED50 – broadly, the dose at which the effect has come halfway, by size or by number of responders – is 0.26 mg/kg with Escherichia coli [1]; 0.25 mg/kg with Escherichia coli [1] (Escherichia coli, sc, read-out: ED50); 2 mg/kg in the experiment on Citrobacter freundii [2]; > 250 mg/kg in the experiment with Streptococcus pyogenes [3]; 14 mg/kg and 31 mg/kg in the experiment on Pseudomonas aeruginosa [6]; 2.8 mg/kg in the experiment with Staphylococcus aureus [9]. Also, the ED50 is < 2 mg/kg with Serratia marcescens [10]; 0.65 mg/kg with Staphylococcus aureus [12]; < 2 mg/kg with Enterobacter cloacae [13]; > 250 mg/kg in the experiment with Streptococcus pneumoniae [18]; 0.3 mg/kg with Klebsiella pneumoniae [21]. In addition, the MIC (commonly the lowest concentration that inhibits growth of the organism) against Enterobacter cloacae [4] is 0.031 µg/mL (≈ 0.0839 µM); against Streptococcus pyogenes [5], 4 µg/mL (≈ 10.8 µM); against Serratia marcescens [7], 0.25 µg/mL (≈ 0.677 µM); with Escherichia coli [8], 0.031 µg/mL (≈ 0.0839 µM); against Pseudomonas aeruginosa [11], 4 µg/mL (≈ 10.8 µM); with Enterobacter cloacae [14] it was 0.063 µg/mL (≈ 0.171 µM). The MIC against Klebsiella pneumoniae [15] was found to be 0.031 µg/mL (≈ 0.0839 µM); in the experiment on Citrobacter freundii [16], 0.25 µg/mL (≈ 0.677 µM); in the experiment on Streptococcus pneumoniae [17] it was 8 µg/mL (≈ 21.7 µM); against Staphylococcus aureus [19], 0.25 µg/mL (≈ 0.677 µM); with Staphylococcus aureus [20], 0.25 µg/mL (≈ 0.677 µM).

The values are drawn from ChEMBL document CHEMBL1125894, “Dual-action cephalosporins: cephalosporin 3'-quaternary ammonium quinolones” (1991).
